# High-throughput results deposited in PubChem by several laboratories.
# MPTP inh: mitochondrial permeability transition pore inhibitors, primary screen, biochemical, isolated mouse mitochondria, absorbance | AID 602449, 2012 | inhibition, % at 10 µM | Ca2+ swelling absorbance, 30 min | actives 1.4% (n = 360,000);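 active means inhibition of 50% or more, scaled per plate between neutral and stimulator controls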;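 further: 0% = DMSO wells given calcium and 100% = 1 mM EGTA wells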
# T cruzi inh: inhibitors of intracellular T. cruzi growth, primary screen, luminescence, NIH3T3 host cells; actives 1.4% (n = 300,000); inhibition, % (concentration not given with the values); T. cruzi beta-gal in NIH3T3, 90 h;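 active means mean inhibition across valid replicates above about 55%, limit read from the data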;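 further: signal also drops with host cell toxicity which is not excluded here; 0% = plate median of DMSO wells and 100% = zero luminescence signal; higher percent means less beta-gal luminescence so fewer parasites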
#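 Assay system: NIH/3T3 fibroblasts plus reporter T. cruzi. Amount: NIH/3T3 cells, 5,000 per well. Buffer or medium: DMEM, 2% fetal bovine serum. Doses: compound pinned at 50 nL/well, DMSO. Schedule: ≥90 h infection period, 3 h prior cell attachment. Signal: luminescent β-galactosidase signal after 60 min lysis. Read-out: parasite load inhibition, %.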
# Lipid droplet: inhibitors of hepatocyte lipid droplet formation, primary screen, imaging, high-throughput imaging, BODIPY stain | AID 1656, 2009 | actives 0.4% (n = 240,000) | inhibition, % at 6.5 µM | AML12 mouse hepatocytes, oleate lipid droplets;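 active means lipid droplet intensity inhibited by at least 50%, with more than 500 cells counted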
#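 Assay system: AML12 mouse liver cells | Compound: 6.5 µM single-point dosing | Schedule: Overnight exposure | Technique: Fluorescence imaging, 20x objective, two fields per well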
# Lmaj promast: Leishmania major promastigote growth inhibition, primary screen. Leishmania major promastigotes, resazurin fluorescence viability. inhibition, % at 10 µM. actives 9% (n = 200,000). AID 1063, 2008; in the data active means inhibition above about 50%;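 further: promastigotes grown with compound for 44 hours at 28 °C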
# Redox H2O2 prof: compounds producing H2O2 with reducing agent – biochemical, NIH compound library profiling, artefact control for MLSCN library redox annotation, primary screen. DTT-dependent redox cycling H2O2, phenol red/HRP absorbance; 100% = 100 µM peroxide control, 0% = buffer. activation, % at 10 µM. actives 0.03% (n = 200,000). AID 878, 2007;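 active means activation of at least 50% relative to the plate's high and low controls in the primary single-dose screen; inactive means activation below 50%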;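 further: compound incubated with DTT at 0.8 mM final as the reducing agent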
# Starred values were filed as active, the others as inactive; ? = inconclusive; · = no result given. The full list was thinned out, with hits kept by preference.
SMILES,MPTP inh,T cruzi inh,Lipid droplet,Lmaj promast,Redox H2O2 prof
COc1ccc(NC(=S)N2CCCN(Cc3cccc(Cl)c3)C2)cc1,4.8,15.8,10.6,93.7*,0.2
Nc1nc(Sc2c([N+](=O)[O-])cc(C(F)(F)F)cc2[N+](=O)[O-])n[nH]1,4.9,10.2,-12.3,·,·
COc1ccc(C(=O)NC(=S)Nc2ccc(N3CCCC3)cc2)cc1,-0.4,26.6,17.9,3.0,-0.1
c1ccc(CN2CCCC3(CCCN(Cc4nc(CC5CC5)no4)C3)C2)cc1 (centres undefined),0.3,53.7,17.4,5.6,-1.8
CCCCC(=O)NC(c1ccc(N(CC)CC)cc1)c1ccc2cccnc2c1O (centres undefined),2.6,68.1*,-84.4,·,·
NS(=O)(=O)c1ccc(CNC(=S)NC2CC2)cc1,-2.2,-6.6,8.7,1.1,0.4
CCOC(=O)N1CCC(NCCNC(=O)c2ccc(Cl)cc2)CC1,0.4,36.8,1.0,90.8*,1.0
CS(=O)(=O)N1CCN(C2CCN(Cc3ccccc3)CC2)CC1,1.7,4.9,-2.4,77.3*,0.0
CC(C)COC(=O)N(C)c1ccc(C(O)(C(F)(F)F)C(F)(F)F)cc1,2.0,2.2,-2.4,99.8*,-3.2
C/C(=N\Nc1nc(N2CCCCCC2)nc(N2CCCCCC2)n1)c1ccccc1,2.5,34.6,-2.2,51.0*,0.0
O=[N+]([O-])c1ccc(Cl)c(-c2ccc(/C=N/n3cnnc3)o2)c1,-0.6,-13.6,-4.6,·,·
O=C(CCCCCn1c(=S)[nH]c2ccc(N3CCOCC3)cc2c1=O)NC1CCN(Cc2ccccc2)CC1,21.2,64.5*,-10.1,-7.0,-0.5
CC(C)COc1ccc(C(=O)OCCN2CCOCC2)cc1,-3.3,1.4,0.9,-0.5,-1.4
Cn1c(NCc2cc(Br)ccc2O)nc2ccccc21,28.4,-11.9,·,21.6,0.0
O=C(CN1CCN(Cc2ccccc2)CC1)Nc1cccc(C(F)(F)F)c1,0.3,13.6,6.6,64.6*,0.1
COc1cccc(/C=C/C(=O)c2ccc(NS(=O)(=O)c3ccc(C)cc3)cc2)c1,9.3,10.1,9.6,99.4*,0.0
CC1CCc2nc(/C(C#N)=C/c3ccncc3)sc2C1 (centres undefined),3.0,25.8,-28.1,52.9*,1.5
CCN1C(=O)C(=O)N(CC(=O)N2CCC(C)Sc3ccccc32)C1=O (centres undefined),-2.5,·,·,·,·
Cc1ccc(OCCC(=O)Nc2ccc(C)c(F)c2)cc1,2.9,13.4,-14.4,-6.2,-0.4
CCCc1nn2c(=O)cc(CSCC(=O)Nc3ccccc3OC)nc2s1,-1.5,3.4,-25.0,·,·
CN(CC(O)COc1ccc2ccccc2c1)C1CCCCC1 (centres undefined),0.7,19.5,-3.5,·,·
CCOC(=O)c1c(NC(C)=O)sc2c(OCC(O)CNC(C)(C)C)c(Br)ccc12 (centres undefined),-1.5,40.1,-3.9,100.5*,0.0
Cc1oc(-c2ccc(Cl)cc2)nc1CN1CCCC(C(=O)NC2CC2)C1 (centres undefined),6.3,43.1,0.0,·,·
COc1cc(NC(=S)N2CCCC2)cc(OC)c1,-0.7,·,-4.7,·,·
O=C(c1cc(-c2ccco2)nc2ccccc12)N1CCN(c2ccc(F)cc2)CC1,0.8,14.3,-8.1,66.8*,0.0
SMILES,MPTP inh,T cruzi inh,Lipid droplet,Lmaj promast,Redox H2O2 prof
Cc1ccc2[nH]c(C)c(/C=C/c3cc[n+](C)cc3)c2c1,0.6,56.9*,23.7,·,·
Cc1ccc2cc(/C=C(\C#N)C(N)=O)c(N3CCCCC3)nc2c1,1.6,-6.7,-28.5,41.5,-0.4
O=C(CSC(=S)N1CCOCC1)Nc1nc(=O)c2ccccc2s1,·,?,-20.5,-7.2,-0.5
CCn1cc(C(=O)OCc2ccccc2)c(=O)c2ccc(C)nc21,-2.7,0.3,-38.6,77.8*,2.8
O=C(N/N=C/c1cc(Br)ccc1O)c1cccc(N2CCCC2=O)c1,5.6,-5.2,15.3,99.6*,-0.2
COc1ccccc1NC(=O)c1ccc(NC(=O)COC(=O)CC(NC(=O)c2ccccc2Cl)c2ccccc2)cc1 (centres undefined),-1.5,-6.7,12.5,-3.4,0.1
CCOC(=O)c1ccc(NC(=O)CSCCC(=O)O)cc1,3.4,-8.4,-23.5,-2.3,-0.1
